Experimental data as given in ChEMBL document CHEMBL4513216, “Probing the Open Global Health Chemical Diversity Library for Multistage-Active Starting Points for Next-Generation Antimalarials” (ACS Infect Dis, 2020).

Test: Toxicity liver stage against HepG2, at 10uM
Format: cell-based
Set-up: test concentration 10 uM, cell line HepG2-A16-CD81EGFP
Conditions: human, HepG2-A16-CD81EGFP cells; read-out: INHIBITION
Method in brief: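 Uninfected HepG2-A16-CD81EGFP cells, 3 × 10^3 per well, 1536-well, plated on prespotted compound at 10 μM final, parasite-free screening media added to match infected plates; puromycin 10 μM positive, DMSO 0.5% negative; run in parallel with 48 h PbLuc assay at 37 °C, 5% CO2; viability by CellTiter-Glo luminescence, normalized to controls.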

SMILES | cytotoxicity at 10 µM [%]
COc1cccc(-c2cc(C(=O)Nc3nc[nH]n3)[nH]n2)c1 | -5.51
O=C(c1cscn1)N1CCN2C[C@H](OCc3cccnc3)C[C@H]2C1 | -7.62
Cn1cncc1CN1CCC2(CC1)CCN2c1ncccn1 | 9.61
CC(C)NC(=O)N1C[C@@H]2C[C@H](C(=O)N3CCCC3)[C@H](C1)O2 | -101
Cc1nn(C)c(Cl)c1C1CCCN1C(=O)c1ccnc(N(C)C)c1 (stereo unspecified) | -6.73
Cc1ccc(-c2csc(N)c2C#N)cc1 | -1.61
O=C(NCC1CCCOC1)c1ccc(-c2ccccc2)[nH]c1=O (stereo unspecified) | -12.2
CCCN1CCC(Cc2noc(-c3cc4cccnc4nc3C)n2)CC1 | -0.749
COC(=O)Cc1cccc(NC(=O)Cc2cc(C)[nH]n2)c1 | -2.45
CC(C)(NC(=O)c1scnc1Cl)c1ccccc1 | -10.9
Cn1c(Cn2ccnc2)nnc1C1CCCN(c2ncccn2)C1 (stereo unspecified) | -6.33
CS(=O)(=O)c1ccc(-c2cc(O)cc(CCC3CCCCN3)c2)cc1 (stereo unspecified) | 0.292
Cc1nn2c(N3CCC(O)C3)cc(-c3ccccc3)nc2c1C (stereo unspecified) | -11.5
CN1CCN(CCOc2ccc(NC(=O)c3ccoc3)cc2)CC1 | -2.09
COc1c(CNC(c2nccn2C)C(C)C)c(C)nn1C (stereo unspecified) | -7.46
CCN(CC1CCCN(CCc2cccc(OC)c2)C1)C(=O)CCSC (stereo unspecified) | 10.5
CN1CCN(Cc2cn3c(n2)CN(Cc2ccccn2)CC3)CC1 | -117
COc1ccc(CN(Cc2cncn2C)CC2CCCO2)c(OC)c1 (stereo unspecified) | -4.48
COc1ccc(CC2(C(=O)O)CCN(c3nc(C)ncc3C)CC2)cc1 | -21.8
CNc1nc(C)c(C(=O)NCC(C)(C)N2CCCCC2)s1 | 2.79
CCc1nnsc1C(=O)NCCn1nc2ccccn2c1=O | -2.04
COc1cccc(CC(=O)N2CCc3nc(C(N)=O)sc3CC2)c1 | 9.94
CCN1CC2(CC1=O)CN(Cc1ccccn1)CCN(C(C)=O)C2 (stereo unspecified) | -1.07

SMILES | cytotoxicity at 10 µM [%]
O=C1NCCN1C1CCN(c2ccnc(-c3ccccc3)n2)CC1 | 36.2
Cc1nn(C)cc1C1CC(=O)Nc2c1cnn2C(C)(C)C (stereo unspecified) | -5.45
NC(=O)C1CCN(C(=O)c2cc(S(=O)(=O)N3CCCCC3)cs2)CC1 | -45.1
NCC1CCCCN1Cc1cc(O)c2cccc(F)c2n1 (stereo unspecified) | -18.2
Cc1cc(NC(=O)CN2CCn3c(nnc3C3CC3)C2)no1 | -7.32
CC(=O)N1CC(C)CN(C(=O)c2cnccn2)c2ccccc21 (stereo unspecified) | 3.82
CC(C)c1ccc(OCn2ccc(C(=O)N3CCCC3)n2)cc1 | 12.7
CC1CN(C(=O)Nc2cc(C(F)(F)F)c[nH]c2=O)CCO1 (stereo unspecified) | 3.44
Cc1ccc(NC2CCN(C(=O)c3cccn3C)CC2)nn1 | -3.76
O=C(COc1coc(CN2CCCCCC2)cc1=O)c1ccccc1 | 4.21
CCn1nc(C)c(CN(CCOC)C(=O)c2ccc(=O)[nH]n2)c1C | -2.27
Cn1cnc2c1C(COCc1ccccc1)N(Cc1ccccn1)CC2 (stereo unspecified) | 9.82
Cc1cc(C(=O)N[C@H](C)c2onc(-c3cccnc3)c2C(=O)O)c(C)o1 | 1.47
CCC(Nc1nc(CCN)nc2ccccc12)c1cccs1 (stereo unspecified) | -3.09
COCCn1cc(C(=O)N2CCCC2c2cc(C)on2)c2ccccc21 (stereo unspecified) | 6.35
CC(C)NC(=O)[C@@H]1CC[C@@H]2[C@@H](CCN2Cc2cn(C)c3ccccc23)O1 | 9.49
COc1ccccc1CC(=O)N1CCC(NCc2cc[nH]c2)CC1 | 0.593
COc1cccc(CN(C)Cc2nc3cc(C)ccc3[nH]2)c1O | 2.74
CN1CCCc2cc(NC(=O)N3CCOC(C(N)=O)C3)ccc21 (stereo unspecified) | 0.602
COC(=O)CNC(=O)c1sc(-c2ccc(Cl)s2)nc1C | -5.63
Cc1ccoc1C(=O)N1C[C@@H]2COC[C@]2(COCc2cccnc2)C1 | 5.95
CC(C)NC(=O)c1cc2c([nH]c1=O)CC(c1cccs1)CC2=O (stereo unspecified) | -3.01
c1cn(-c2ccc(N3CCC(NC4CC4)CC3)cc2)cn1 | 5.16

SMILES | cytotoxicity at 10 µM [%]
CNC(=O)c1cn[nH]c1C1(C)CCCN(Cc2ccccn2)C1 (stereo unspecified) | -10.5
CN(Cc1cncnc1)[C@@H]1CN(Cc2ccco2)C[C@@H]2CCCO[C@@H]21 | -1.6
Cc1c(CN2C[C@@H](O)[C@H](Oc3cccc(F)c3)C2)cnn1C | -8.21
COc1cccc(-c2noc(-c3ccc(NCC(C)C)nc3)n2)c1OC | -12.2
CCC(O)CN1CCN(C(=O)CCc2c(C)noc2Cl)CC1 (stereo unspecified) | -8.89
CC(C)N(Cc1ccc(C#N)cc1)C(=O)Nc1ccncc1 | 3.9
COc1ccccc1N1CCC(CNC(=O)N(C)Cc2ccco2)C1 (stereo unspecified) | -146
CC(Oc1ccc(F)cc1F)C(=O)N1CCC2(CC1)CC(=O)N(C)C2 (stereo unspecified) | 1.63
Cc1ccc(CCC(C)NC2CCN(C(N)=O)CC2)cc1 (stereo unspecified) | -0.613
Cn1cc(CN2CCCN(C(=O)c3sccc3C#N)CC2)cn1 | -1.37
COc1ccc(CN2CC(O)CN(C(=O)CC(C)C)CC2=O)cc1 (stereo unspecified) | -0.634
CC(C)Oc1ncccc1CNC(=O)c1ccco1 | 1.32
COc1ccccc1N1CCC(CNCc2cccc(C#N)c2)C1 (stereo unspecified) | -5.21
CC(Nc1ncnc2c1CCNC2)c1ccc(C(C)(C)C)cc1 (stereo unspecified) | 28
CC1CCCCN1C(=O)CN1CCN(c2ccc3nncn3n2)CC1 (stereo unspecified) | 1.48
CN(C)CCN1C(=O)CCCC12CCCN(C(=O)c1cc[nH]n1)C2 (stereo unspecified) | -0.225
COC(C)c1noc(CN(C)c2nccnc2C#N)n1 (stereo unspecified) | 0.462
O=C(NC[C@H]1OC[C@@H](NC2COC2)[C@@H]1O)C1CCCC1 | -3.11
CCN1CCC(NC(=O)NC2CCOc3ccc(Br)cc32)CC1 (stereo unspecified) | -1.15
CC(C)CS(=O)(=O)CC(=O)N1CCCC1c1noc(C2CC2)n1 (stereo unspecified) | 13.4
COc1ccc(Oc2ncccc2NC(=O)N2CCOC(C)C2)cc1 (stereo unspecified) | 2.65
COCCCSc1ccc(NC(=O)Nc2cn[nH]c2)cc1 | 2.54
Cc1ccc(C#N)cc1NC(=O)NC1CCCN(c2ncccn2)C1 (stereo unspecified) | -10.2

SMILES | cytotoxicity at 10 µM [%]
CC(=O)NCc1ccc(C(=O)N2CCCC2c2c(C)nn(C)c2C)o1 (stereo unspecified) | -11.3
CCC(C)NC(=O)Nc1cccc(OCC#N)c1 (stereo unspecified) | -0.146
CCOC(=O)[C@H]1[C@@H](O)C(=O)N(C)C12CCN(C(=O)C(CC)CC)CC2 | -4.47
CCNC(=O)C1CCCN(C(=O)Nc2ccc3c(c2)CCCN3C)C1 (stereo unspecified) | 13.6
Fc1cc(CNc2nncs2)ccc1Cl | -1.74
CCCc1noc(CN2CCN(CCO)CC2)n1 | -12.1
c1cnn(CC2CN(Cc3nnc(C4CC4)o3)CCO2)c1 (stereo unspecified) | -5.09
CCNc1c(C#N)c(=O)n(C)c(=O)n1C | 0.504
Cc1cccc(-n2cc3[nH]c(=O)n(Cc4cccc(F)c4)n3c2=O)c1 | 1.79
C[C@@H]1CN(C(=O)CCc2cnn(C)c2)CC[C@@]1(O)C1CCOCC1 | -0.872
CN(Cc1ccc([S+](C)[O-])cc1)c1cncc(Br)c1 (stereo unspecified) | 11.7
Cc1cnn(CCC(=O)N2CCCC(c3cc(C(N)=O)[nH]n3)C2)c1 (stereo unspecified) | -7.32
CN(Cc1ccc2c(c1)OCCO2)c1ncc(S(N)(=O)=O)s1 | 0.482
CN1CCN(C(=O)CCc2cc(Br)cs2)CC1 | -5.35
COc1cc(CN2CC[C@@H](N3CCCCCC3)[C@H](O)C2)cc(Cl)c1OC | -1.47
Cc1cccc(-c2ncc(CNC(C)Cc3ncccc3C)cn2)c1 (stereo unspecified) | -13.2
OCCn1nccc1C1CCN(CCOc2ccccc2)CC1 | -0.121
Cc1cc(NC(=O)CN2CCc3cncnc3C2)on1 | -17.6
CCN(Cc1ccco1)C(=O)c1cc(OC)c2c(c1)OCCO2 | -4.22
CSc1cc2c(cc1NC(=O)NCC(=O)N(C)C)OCCO2 | -5.87
N#Cc1cc(NC(=O)C2CC=CC2)ccc1N1CCC(O)CC1 | -9.29
CCn1nc(C)c(NC(=O)CN2CC[C@@H](F)C2)c1C | -1.2
Cc1ccc(OCCN(C)Cc2cscn2)cc1 | 0.51

SMILES | cytotoxicity at 10 µM [%]
NC(=O)C1CCN(C(=O)c2cccn2Cc2cccs2)C1 (stereo unspecified) | -8.5
CCCn1cc(-c2cc(C(=O)N(C)C)c3cccc(C)c3n2)cn1 | 5.11
O=C(CN1CCCCCC1=O)NCC1CCN(c2ccccc2)C1 (stereo unspecified) | -6.5
O=C(Cc1ccsc1)N1CCCC(c2n[nH]c3ncccc23)C1 (stereo unspecified) | -6.8
CS(=O)(=O)N1CC2(CCN(Cc3ccccn3)C2)Cc2ccccc21 (stereo unspecified) | 8.08
CCS(=O)(=O)c1ncc(CN(C)Cc2ccccc2OC)n1CCOC | -2.23
COc1ccccc1OC1CN(Cc2ccc(C(=O)O)cc2)C1 | -8.98
CCC(c1ccccc1)c1nn2c(CN(CC)CC)nnc2s1 (stereo unspecified) | 7.79
CC(C)c1nc(CN2CCCC(Cn3cncn3)C2)cs1 (stereo unspecified) | -12.9
Cc1cc(C)c2c(NC(C)c3nncn3C3CCCC3)ncnc2n1 (stereo unspecified) | 5.01
CC(C(=O)N1CCCN(c2ccc(C#N)cc2)CC1)n1ccnc1 (stereo unspecified) | -9.75
CC(C)c1nnc2ccc(N3CCC(C(=O)O)CC3)nn12 | -1.92
COc1ncnc(N)c1CNCc1ccccc1-n1cccn1 | -24.4
NC1CCCN(C(=O)c2csc(-c3ccc(C(F)(F)F)cc3)n2)CC1 (stereo unspecified) | -15.1
Cc1nn(C)c(C)c1C1CCCN1C(=O)c1ccc(CN(C)C)cc1 (stereo unspecified) | -7.79
O=C(Nc1ccccc1)[C@H]1O[C@H](CCN2CCNCC2)CC[C@@H]1O | -7.49
Cc1ccc(N2C[C@H]3OCC[C@H]3[C@H](C(=O)NCC3CC3)C2)nn1 | -75.7
CC(=O)N1CCN(C(C)C)CC(COc2ccccc2)C1 (stereo unspecified) | -28.8
CC(C)c1nc(C2CCCN2C(=O)c2ccc(C#N)cn2)no1 (stereo unspecified) | -3.19
